A selection: hits, their analogues and other compounds. The true share with any hit is near 3%.
TRPC6 act = mouse TRPC6 channel activators, primary screen, cell-based, HEK293, membrane potential dye; Short transient receptor potential channel 6 (Mus musculus), Q61143; HEK293-TRPC6 membrane potential dye fluorescence; hits give high values; B-score at 10 µM; hit rate 0.13% among 310,000; AID 2550, 2010;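 active = B-score of the integrated fluorescence ratio above library mean plus 3 SD, and starting fluorescence ratio within library mean plus 5 SD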;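 note: higher score means more depolarization so channel activation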
TRPC4 agonist = activators of mouse TRPC4 channel, primary screen, Fluo4 calcium, HEK293 TRPC4beta/mu-opioid cells; Short transient receptor potential channel 4 (Mus musculus), Q9QUQ5; Fluo4 calcium fluorescence; hits give high values; B-score at 10 µM; hit rate 0.49% among 310,000;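 active = B-score above 5 SD of library B-scores, and initial fluorescence ratio not above library mean plus 5 SD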;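 note: positive B-score marks a calcium rise read as TRPC4 activation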
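Assay system – TRPC4beta and mu-opioid receptor HEK293 stable cells · Measured by – Fluo4 fluorescence, kinetic · Schedule – dye loading 45 min room temperature, 110 s kinetic read · Read-out – B-scored integrated calcium fluorescence ratio · Controls – buffer and maximal DAMGO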
TRPC4 block = inhibitors of mouse TRPC4 channel, primary screen, Fluo4 calcium, HEK293 TRPC4beta/mu-opioid cells. hit rate 0.39% among 300,000. B-score at 10 µM. DAMGO-evoked Fluo4 calcium flux; hits give low values;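 active = B-score over 3 SD under the library average, no early fluorescence shift, positive overall ratio signal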
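test system = HEK293 cells with stable TRPC4beta plus mu-opioid receptor expression | detection = Fluo4 Ca2+ flux fluorescence | read-out = integrated fluorescence ratio relative to baseline, converted to per-well B score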
Kir21 block = inhibitors of mouse Kir2.1 inward-rectifier potassium channel; Inward rectifier potassium channel 2 (Mus musculus), P35561; HEK293-Kir2.1, FluxOR thallium flux fluorescence; hits give low values; B-score at 10 µM; hit rate 0.85% among 310,000;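 active = fluorescence ratio B-score at or below minus 3 SD of library scores, with starting-brightness B-score within 2 SD, cut at about -4.2 in these data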;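 note: channel flux triggered by added potassium and thallium sulfate stimulus; B-score of peak minus minimum fluorescence over baseline after thallium stimulus; more negative B-score means stronger Kir2.1 block with less thallium influx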
Target sequence (P35561 whole entry, looked up): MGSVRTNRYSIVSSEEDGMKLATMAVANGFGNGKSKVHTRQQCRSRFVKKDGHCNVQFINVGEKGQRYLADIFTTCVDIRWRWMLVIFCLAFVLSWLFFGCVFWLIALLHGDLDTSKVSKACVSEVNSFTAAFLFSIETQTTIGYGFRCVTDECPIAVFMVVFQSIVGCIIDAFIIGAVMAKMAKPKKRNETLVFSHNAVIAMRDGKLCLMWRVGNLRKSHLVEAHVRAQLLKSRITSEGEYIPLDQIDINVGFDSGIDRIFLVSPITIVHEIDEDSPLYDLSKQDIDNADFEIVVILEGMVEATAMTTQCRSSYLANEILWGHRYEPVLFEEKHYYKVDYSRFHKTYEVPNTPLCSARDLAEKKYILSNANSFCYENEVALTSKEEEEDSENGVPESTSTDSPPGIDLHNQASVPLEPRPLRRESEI
TRPC4 PAM = positive allosteric modulators of TRPC4, primary screen, cell-based, mouse TRPC4beta, HEK293 mu-opioid, Fluo-4 calcium; Short transient receptor potential channel 4 (Mus musculus), Q9QUQ5; DAMGO EC20, Fluo-4 Ca2+ flux; hits give high values; B-score at 10 µM; hit rate 0.42% among 310,000; AID 2227, 2009;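 active = B-score of calcium response area above 5 SD of library B-scores, with initial fluorescence ratio within 5 SD of library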;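 note: B-score of integrated fluorescence ratio over time as area under calcium response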
TRPC6 inhibitor = mouse TRPC6 channel inhibitors, primary screen, cell-based, HEK293, membrane potential dye; Short transient receptor potential channel 6 (Mus musculus), Q61143; ACh-evoked depolarization; hits give low values; B-score at 10 µM; hit rate 1.1% among 310,000; AID 2553, 2010;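 active = B-score under library mean minus 3 SD, initial fluorescence not abnormally high, positive integrated signal ratio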;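 note: B-score derived from integrated fluorescence ratio over the kinetic read; more negative B-score means stronger inhibition of depolarization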
The depositor's hits bear a star; i = inactive.

SMILES	TRPC6 act	TRPC4 agonist	TRPC4 block	Kir21 block	TRPC4 PAM	TRPC6 inhibitor
CN(C)CCCN1c2ccccc2CCc2ccc(Cl)cc21	i	i	i	-6.2*	i	i
Cc1ccccc1C(=O)Nc1ccc(C(=O)N/N=C/c2ccncc2)cc1	i	i	-6*	-0.08	i	i
O=S(=O)(NC1=NCCC1)c1ccc(F)cc1F	i	i	i	2.1	i	i
Cc1cc(C)cc(NCc2cc3c(cc2[N+](=O)[O-])OCO3)c1	i	i	i	-0.18	i	i
CC(CCc1ccc(O)cc1)NCCc1ccc(O)c(O)c1 (stereo unspecified)	i	i	i	1.9	i	i
CC1CCN(CCOCCOc2ccccc2-c2ccccc2)CC1	i	i	-6*	-5.5*	i	i
CCC(=O)N(CCC(c1ccccc1)c1ccco1)Cc1cccs1 (stereo unspecified)	i	i	i	-7.4*	i	i
CCc1ccc(NC(=S)N(CCN2CCOCC2)Cc2ccccc2F)cc1	i	i	i	-0.18	i	i
COc1ccccc1C(=O)COC(=O)c1cc([N+](=O)[O-])ccc1N1CCOCC1	i	i	i	0.01	i	i
CCOC(=O)C1=C(C)N(C)C(=S)NC1c1ccccc1 (stereo unspecified)	i	i	i	-1.6	i	i
CCOc1ncccc1C(=O)NCC(c1ccccc1)N(C)C (stereo unspecified)	i	126*	i	0.12	i	i
COc1ccc(OCC(O)CNC(=O)c2c(-c3ccccc3)noc2C)cc1 (stereo unspecified)	i	i	i	-0.1	i	i
O=C(COc1ccccc1Br)Nc1ccccc1C(F)(F)F	i	i	i	1.2	i	i
COC(=O)c1nc(NNC(=O)c2ccccc2)sc1-c1ccccc1	i	i	i	-0.05	i	i
COC(=O)c1cccc(NC(=S)Nc2cccc(Cl)c2Cl)c1	i	i	-6*	0.07	i	i
CCN(CC)C(=O)N1CCN(S(=O)(=O)c2ccc(C)c(C)c2)CC1	i	i	i	2.6	i	i
COc1cccc(CN(C)CC(=O)Nc2ccccc2C(C)C)c1	i	i	i	-1.3	i	i
CN(C1=C(N2CCCCC2)C(=O)c2ccccc2C1=O)c1ccccc1	i	i	i	0.21	i	-7.2*
c1ccc2c(c1)oc1c(Nc3ccc(CN4CCOCC4)cc3)ncnc12	i	i	i	-5*	i	i
CC(C)Nc1nc(Cl)nc(N(C#N)CN2C(=O)c3ccccc3C2=O)n1	i	i	i	-5.2*	i	i
Cc1ccc(S(=O)(=O)Nc2cccc(C(=O)NCC(c3ccco3)N3CCCCC3)c2)cc1F (stereo unspecified)	i	i	-9*	-0.31	i	i
Cc1ccc(C(=O)N2CCN(c3ncnc4c(C)csc34)CC2)cc1	i	i	i	1.4	i	i
CCN(c1nc(C)cc(OC)n1)S(=O)(=O)c1ccccc1	i	i	i	-6.6*	i	i
Oc1ccccc1/C=N/NC(=S)NC1CC2CC1C1C=CCC21 (stereo unspecified)	i	i	-8*	0.03	i	i
Cc1ncc(CO)c(/C=N/NC(=O)c2cc3c(s2)CCCC3)c1O	i	i	i	-1.3	i	i
SMILES	TRPC6 act	TRPC4 agonist	TRPC4 block	Kir21 block	TRPC4 PAM	TRPC6 inhibitor
COc1ccc(C)cc1N(C(=O)c1ccccc1F)c1nc2ccccc2s1	i	i	-6*	-1.8	i	i
c1ccc(Nc2nc(N3CCNCC3)nc(N3CCOCC3)n2)cc1	i	65*	i	-1	i	i
CCOc1cc(CNC(C)(C)CO)cc(Br)c1OCc1ccc(Cl)cc1Cl	i	i	i	-9.4*	i	i
CCOc1cccc2sc(N(CCCN(C)C)C(=O)c3ccc(S(=O)(=O)N(CC)Cc4ccccc4)cc3)nc12	i	i	i	0.34	i	i
Cc1ccn2cc(CCNC(=O)C3CC=CCC3C(=O)O)nc2c1 (stereo unspecified)	i	202*	i	0.46	i	i
CC1CN(c2ccc([N+](=O)[O-])c(NCCOc3ccc(Cl)cc3)c2)CC(C)N1 (stereo unspecified)	i	i	i	-8*	i	i
Cn1c(-c2c(N)n(CCCc3ccccc3)c3nc4ccccc4nc23)nc2ccccc21	i	i	i	-1.3	i	i
C=CCN1C(=O)N/C(=C/c2ccccc2OCC(=O)Nc2ccc(F)cc2)C1=O	i	i	i	0.34	i	i
Cc1nnc(C)c2c(C)n(-c3ccc(Cl)c(N)c3)c(C)c12	i	i	i	-0.18	i	i
C#CC[N+]1(CC#Cc2cccc3ccccc23)CCOCC1	i	i	i	-0.55	37*	i
CCn1c(-c2ccc(N(C)C)cc2)nc2ccccc21	i	i	i	1	i	i
COc1ccc(CN2CCCCC2C(=O)Nc2ccc(OC)c(OC)c2)cc1OC (stereo unspecified)	i	i	i	1.6	i	i
CCOc1cccc(CN2CCCC(CCC(=O)NCc3ccccc3F)C2)c1O (stereo unspecified)	i	56*	i	-0.1	i	i
CC(NCCC1(C(C)C)CCOC(C)(C)C1)c1cccs1 (stereo unspecified)	i	i	i	-0.42	i	i

Screening data (PubChem BioAssay)
